Laboratory results taken from ChEMBL document CHEMBL1152867, “Targeting QseC signaling and virulence for antibiotic development” (Science, 2008).
Calls of active or inactive are those of the source. The calls are words filed in the database; no cut-off is given here.

Tests used:
[1] = tested on: Francisella tularensis subsp. tularensis SCHU S4; experiment: Inhibition of virulence gene qseC expression in Francisella tularensis SCHU S4 at 5 pM by quantitative real-time PCR; assay type: functional, organism-based
Salmonella typhimurium [2] = experiment: Antibacterial activity against Salmonella Typhimurium SL1344 infected in 129x1/SvJ mouse assessed as reduction of bacterial CFU in spleen at 20 mg/kg, po after 48 hrs relative to control; assay type: functional
Salmonella typhimurium [3] = experiment: Inhibition of norepinephrine-induced virulence gene sifA expression in Salmonella Typhimurium at 5 pM; assay type: functional, organism-based; settings: Salmonella enterica subsp. enterica serovar Typhimurium
Mus musculus [4] = experiment: Toxicity in CD1 mouse assessed as alkaline phosphatase levels at 20 mg/kg, po administered daily once for 5 days measured 3 days after final dose; assay type: organism-based; set-up: dose 20 mg/kg, route oral; settings: in vivo, 72 h
Mus musculus [5] = experiment: Toxicity in CD1 mouse assessed as urea nitrogen levels at 20 mg/kg, po administered daily once for 5 days measured 3 days after final dose; assay type: organism-based; set-up: dose 20 mg/kg, route oral; settings: in vivo, 72 h
Outline: (§1)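 Female CD-1 mice (~22 g), three per group, given 20 mg/kg by oral gavage once daily for 5 days. Vehicle-only mice served as controls. Animals were weighed and observed daily. Three days after the last dose they were weighed and sacrificed. Blood was taken for chemistry and complete blood counts, and organs were weighed.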

[6] = tested on: Francisella tularensis subsp. tularensis SCHU S4; experiment: Antibacterial activity against Francisella tularensis SCHU S4 infected C3H HeN mouse assessed as survival at 20 mg/kg, po administered single dose 3 hrs post-bacterial measured after 9 days; assay type: functional
Salmonella typhimurium [7] = experiment: Bacteriostatic activity against Salmonella Typhimurium SL1344 at 1 uM in presence of epinephrine; assay type: functional, organism-based; settings: Salmonella enterica subsp. enterica serovar Typhimurium str. SL1344
[8] = biological target: Beta-1 adrenergic receptor (Homo sapiens) (UniProt P08588); experiment: Effect on dobutamine-induced human beta-1-adrenergic receptor activation expressed in HEK293 cells assessed as cAMP release at 5 uM; assay type: functional, cell-based
Outline: (§2)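 HEK293 cells carried an EPAC-based cAMP BRET reporter. The agonist for β1 (exogenous) was 1 nM dobutamine, for β2 (endogenous) 100 nM terbutaline, and for β3 (exogenous) 10 nM BRL37344. Each agonist was given alone or with 5 μM compound. Live-cell cAMP was read as triplicate means, representative of 3 experiments.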

Salmonella typhimurium [9] = experiment: Antibacterial activity against Salmonella Typhimurium SL1344 infected in 129x1/SvJ mouse assessed as survival at 20 mg/kg, po administered 3 hrs pre and 3 hrs post-bacterial challenge measured after 12 days; assay type: functional
Outline: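 Female 129x1/SvJ mice, 7–9 weeks old, were infected intraperitoneally with 10^8 cfu S. typhimurium SL1344. The test agent was given orally at 20 mg/kg in 5% DMSO/23% PEG400/70% Na bicarbonate pH 9/2% Tween 80, 3 h before and 3 h after infection. Controls were drug alone and infection alone. Groups of 10 mice were used and the experiment was repeated twice. Morbidity and death were recorded daily, and survivors were euthanized at day 12.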

Salmonella typhimurium [10] = experiment: Antibacterial activity against Salmonella Typhimurium SL1344 infected in 129x1/SvJ mouse assessed as reduction of bacterial CFU in liver at 20 mg/kg, po after 48 hrs relative to control; assay type: functional
Mus musculus [11] = experiment: Toxicity in CD1 mouse assessed as change in liver weight at 20 mg/kg, po administered daily once for 5 days measured 3 days after final dose; assay type: organism-based; set-up: dose 20 mg/kg, route oral; settings: in vivo, 72 h; outline: as §1
[12] = tested on: Francisella tularensis subsp. tularensis SCHU S4; experiment: Antibacterial activity against Francisella tularensis SCHU S4 infected in mouse J774 cells assessed as reduction in bacterial CFU at 5 nM relative to control; assay type: functional
Mus musculus [13] = experiment: Toxicity in CD1 mouse assessed as serum total protein levels at 20 mg/kg, po administered daily once for 5 days measured 3 days after final dose; assay type: organism-based; set-up: dose 20 mg/kg, route oral; settings: in vivo, 72 h; outline: as §1
Escherichia coli [14] = experiment: Bactericidal activity against Escherichia coli 8624 at 1 uM in presence of epinephrine; assay type: functional, organism-based
Mus musculus [15] = experiment: Toxicity in CD1 mouse assessed as triglyceride levels at 20 mg/kg, po administered daily once for 5 days measured 3 days after final dose; assay type: organism-based; set-up: dose 20 mg/kg, route oral; settings: in vivo, 72 h; outline: as §1
[16] = biological target: Beta-1 adrenergic receptor (Homo sapiens) (UniProt P08588); experiment: Activation of human beta-1-adrenergic receptor expressed in HEK293 cells assessed as cAMP release at 5 uM; assay type: functional, cell-based
Outline: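 Live HEK293 cells carried an EPAC-based cAMP BRET reporter and expressed endogenous β2 or exogenous β1 or β3 adrenergic receptors. Cells were exposed to test compound alone at 5 μM. Values are means of triplicates, representative of 3 experiments.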

[17] = Terminal half life in CD1 mouse at 20 mg/kg, iv administered as bolus dose; assay type: ADME, organism-based; set-up: dose 20 mg/kg, route intravenous; settings: in vivo, read-out: beta t1/2
Outline: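 Groups of three were bled terminally by cardiac puncture at set times. Plasma was acetonitrile-precipitated with internal standard and quantified by electrospray LC/MS/MS against a plasma standard curve (10-1000 ng/ml). Noncompartmental analysis was used.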

Escherichia coli [18] = experiment: Antibacterial activity against Escherichia coli infected in New Zealand white rabbit assessed as inhibition of bacterial colonization in ileum at 20 mg/kg administered 3 hrs post-bacterial challenge; assay type: functional, organism-based; set-up: dose 20 mg/kg
[19] = biological target: Beta-2 adrenergic receptor (Homo sapiens) (UniProt P07550); experiment: Effect on terbulaline-induced human beta-2-adrenergic receptor activation expressed in HEK293 cells assessed as cAMP release at 5 uM; assay type: functional, cell-based; outline: as §2
[20] = tested on: Francisella tularensis subsp. tularensis SCHU S4; experiment: Inhibition of virulence gene pdpA expression in Francisella tularensis SCHU S4 at 5 pM by quantitative real-time PCR; assay type: functional, organism-based
Mus musculus [21] = experiment: Toxicity in CD1 mouse assessed as change in thymus weight at 20 mg/kg, po administered daily once for 5 days measured 3 days after final dose; assay type: organism-based; set-up: dose 20 mg/kg, route oral; settings: in vivo; outline: as §1
Mus musculus [22] = experiment: Toxicity in CD1 mouse assessed as mean corpuscular hemoglobin at 20 mg/kg, po administered daily once for 5 days measured 3 days after final dose; assay type: organism-based; set-up: dose 20 mg/kg, route oral; settings: in vivo, 72 h; outline: as §1
Escherichia coli [23] = experiment: Inhibition of epinephrine-induced EspA protein secretion in Escherichia coli 8624 at 5 nM by Western blot; assay type: functional, organism-based
Outline: (§3)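 Secreted proteins in cell-free supernatant were TCA-precipitated and immunoblotted with rabbit polyclonal anti-EspA and anti-EspB, with ECL detection.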

Escherichia coli [24] = experiment: Inhibition of epinephrine-induced EspA protein secretion in Escherichia coli 8624 at 5 pM by Western blot; assay type: functional, organism-based; outline: as §3
Escherichia coli [25] = experiment: Antibacterial activity against Escherichia coli infected in New Zealand white rabbit assessed as inhibition of bacterial colonization in cecum at 20 mg/kg administered 24 hrs post-bacterial challenge; assay type: functional, organism-based; set-up: dose 20 mg/kg; settings: Caecum
Mus musculus [26] = experiment: Toxicity in CD1 mouse assessed as glucose levels at 20 mg/kg, po administered daily once for 5 days measured 3 days after final dose; assay type: organism-based; set-up: dose 20 mg/kg, route oral; settings: in vivo, 72 h; outline: as §1
Mus musculus [27] = experiment: Toxicity in CD1 mouse assessed as change in heart weight at 20 mg/kg, po administered daily once for 5 days measured 3 days after final dose; assay type: organism-based; set-up: dose 20 mg/kg, route oral; settings: in vivo; outline: as §1
Escherichia coli [28] = experiment: Inhibition of AI3-induced Qsec-dependent virulence gene stx2A expression in Escherichia coli at 5 pM by quantitative real-time PCR; assay type: functional, organism-based
Escherichia coli [29] = experiment: Bacteriostatic activity against Escherichia coli 8624 at 1 uM in presence of epinephrine; assay type: functional, organism-based
[30] = biological target: Beta-3 adrenergic receptor (Homo sapiens) (UniProt P13945); experiment: Effect on BRL-37344-induced human beta-3-adrenergic receptor activation expressed in HEK293 cells assessed as cAMP release at 5 uM; assay type: functional, cell-based; outline: as §2
Mus musculus [31] = experiment: Toxicity in CD1 mouse assessed as cholesterol levels at 20 mg/kg, po administered daily once for 5 days measured 3 days after final dose; assay type: organism-based; set-up: dose 20 mg/kg, route oral; settings: in vivo, 72 h; outline: as §1
Mus musculus [32] = experiment: Toxicity in CD1 mouse assessed as change in brain weight at 20 mg/kg, po administered daily once for 5 days measured 3 days after final dose; assay type: organism-based; set-up: dose 20 mg/kg, route oral; settings: in vivo; outline: as §1

Beta-1 adrenergic receptor (Homo sapiens), sequence (P08588 whole entry, looked up): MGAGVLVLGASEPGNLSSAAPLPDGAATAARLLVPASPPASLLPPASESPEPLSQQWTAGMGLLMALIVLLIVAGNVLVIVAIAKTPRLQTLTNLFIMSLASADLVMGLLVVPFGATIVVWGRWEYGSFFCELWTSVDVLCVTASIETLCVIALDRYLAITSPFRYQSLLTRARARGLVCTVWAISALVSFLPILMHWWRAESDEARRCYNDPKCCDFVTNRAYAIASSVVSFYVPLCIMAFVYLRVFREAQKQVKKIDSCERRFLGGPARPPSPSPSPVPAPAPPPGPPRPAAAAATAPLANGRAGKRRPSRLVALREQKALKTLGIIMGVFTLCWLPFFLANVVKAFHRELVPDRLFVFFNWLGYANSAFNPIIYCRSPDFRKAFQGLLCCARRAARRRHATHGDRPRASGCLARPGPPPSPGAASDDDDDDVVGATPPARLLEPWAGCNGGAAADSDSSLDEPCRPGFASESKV
Beta-3 adrenergic receptor (Homo sapiens), sequence (P13945 whole entry, looked up): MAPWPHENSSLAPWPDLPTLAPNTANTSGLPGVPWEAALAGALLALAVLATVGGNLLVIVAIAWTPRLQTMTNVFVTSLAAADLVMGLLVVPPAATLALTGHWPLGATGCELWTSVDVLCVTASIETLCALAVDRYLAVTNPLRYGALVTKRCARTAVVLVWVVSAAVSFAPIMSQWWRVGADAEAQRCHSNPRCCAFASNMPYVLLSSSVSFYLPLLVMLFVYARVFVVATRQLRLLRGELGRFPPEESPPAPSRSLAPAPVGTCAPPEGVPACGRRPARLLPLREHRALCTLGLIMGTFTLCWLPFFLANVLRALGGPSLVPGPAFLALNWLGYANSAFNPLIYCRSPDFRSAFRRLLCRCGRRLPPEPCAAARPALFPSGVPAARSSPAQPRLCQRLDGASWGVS
Beta-2 adrenergic receptor (Homo sapiens), sequence (P07550 whole entry, looked up): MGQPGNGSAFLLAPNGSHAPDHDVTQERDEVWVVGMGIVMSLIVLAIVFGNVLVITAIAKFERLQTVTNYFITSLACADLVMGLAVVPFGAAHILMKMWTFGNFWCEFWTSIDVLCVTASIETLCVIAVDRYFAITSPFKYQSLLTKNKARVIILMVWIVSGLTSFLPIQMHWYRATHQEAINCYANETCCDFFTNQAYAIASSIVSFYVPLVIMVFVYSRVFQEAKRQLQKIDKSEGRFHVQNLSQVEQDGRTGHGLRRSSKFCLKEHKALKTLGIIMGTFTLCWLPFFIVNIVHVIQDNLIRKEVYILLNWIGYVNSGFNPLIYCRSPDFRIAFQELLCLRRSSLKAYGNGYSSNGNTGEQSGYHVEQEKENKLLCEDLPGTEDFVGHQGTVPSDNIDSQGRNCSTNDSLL

O=S(=O)(Nc1ccccc1)c1ccc(NC(=S)Nc2ccccc2)cc1
Activity [1]: Active
fold change (FC) (Salmonella typhimurium [2]): 10
Activity (Salmonella typhimurium [3]): Active
Activity (Mus musculus [4]): 141.3 U/L
Activity (Mus musculus [5]): 19 mg/dL
Activity [6]: 80%
Activity (Salmonella typhimurium [7]): inactive
Activity [8]: inactive
Activity (Salmonella typhimurium [9]): 20%
fold change (FC) (Salmonella typhimurium [10]): 10
Activity (Mus musculus [11]): Non-toxic
fold change (FC) [12]: 10
Activity (Mus musculus [13]): 4.4 g/dL
Activity (Escherichia coli [14]): inactive
Activity (Mus musculus [15]): 99.3 mg/dL
Activity [16]: inactive
half-life [17]: 5.65 h
Activity (Escherichia coli [18]): inactive
Activity [19]: inactive
Activity [20]: Active
Activity (Mus musculus [21]): Non-toxic
Activity (Mus musculus [22]): 16.1 pg
Activity (Escherichia coli [23]): Active
Activity (Escherichia coli [24]): Active
Activity (Escherichia coli [25]): inactive
Activity (Mus musculus [26]): 287 mg/dL
Activity (Mus musculus [27]): Non-toxic
Activity (Escherichia coli [28]): Active
Activity (Escherichia coli [29]): inactive
Activity [30]: inactive
Activity (Mus musculus [31]): 122 mg/dL
Activity (Mus musculus [32]): Non-toxic
